Laboratory results: ChEMBL document CHEMBL1134739, “Synthesis, biological activity and comparative analysis of DNA binding affinities and human DNA topoisomerase I inhibitory activities of novel 12-alkoxy-benzo[c]phenanthridinium salts” (Bioorg Med Chem Lett, 2001)

Columns and labels:
Caov-3 cell line [1] = test: Compound was tested for cytotoxicity against CaOv3 human solid tumor cell line; NA=Not active; type: functional, cell-based
Procedure, shortened: (§1)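 MTT assay on adherent solid tumor lines. Drug added 24 h after plating at nine concentrations, then 72 h growth with drug. MTT (2.5 mg/mL solution in PBS) added for 3 h, medium aspirated, formazan dissolved in DMSO, absorbance read at 570 nm. IC50 taken from dose/inhibition curves.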

MCF7 [2] = test: Compound was tested for cytotoxicity against MCF-7 human solid tumor cell line; NA=Not active; type: functional, cell-based; procedure, shortened: as §1
Nucleic Acid [3] = test: Compound was tested for its binding affinity towards poly(GC); type: nucleic-acid assay
Procedure, shortened: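 Double-stranded poly(dG-dC)·poly(dG-dC) concentration set using a molar extinction coefficient of 13,200 M^-1 cm^-1. Binding was followed by recording UV–vis spectra.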

Nucleic Acid [4] = test: Compound was tested for its binding affinity towards calf thymus DNA; type: nucleic-acid assay; settings: Bos taurus
Procedure, shortened: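 Calf thymus DNA concentration set using a molar extinction coefficient of 13,200 M^-1 cm^-1. Binding was followed by recording UV–vis spectra.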

Nucleic Acid [5] = test: Compound was tested for its binding affinity towards poly(AT); type: nucleic-acid assay
Procedure, shortened: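 Double-stranded poly(dA-dT)·poly(dA-dT) concentration set using a molar extinction coefficient of 13,900 M^-1 cm^-1. Binding was followed by recording UV–vis spectra.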

HT-29 [6] = test: (§2) Compound was tested for cytotoxicity against HT-29 human solid tumor cell line; type: functional, cell-based
Procedure, shortened: (§3)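 MTT assay: drugs added 24 h after plating at nine concentrations; cells grown 72 h with drug, then MTT (2.5 mg/mL solution in PBS) added for 3 h. Formazan dissolved in DMSO, absorbance read at 570 nm. IC50 taken from dose/inhibition curves.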

Caov-3 cell line [7] = test: (§4) Compound was tested for cytotoxicity against CaOv3 human solid tumor cell line; type: functional, cell-based; procedure, shortened: as §3
A549 [8] = test: (§5) Compound was tested for cytotoxicity against A-549 human solid tumor cell line; type: functional, cell-based; procedure, shortened: as §3
MCF7 [9] = test: (§6) Compound was tested for cytotoxicity against MCF-7 human solid tumor cell line; type: functional, cell-based; procedure, shortened: as §3
Caov-3 cell line [10] = test: as §4; type: functional; procedure, shortened: as §3
A549 [11] = test: as §5; type: functional
MCF7 [12] = test: as §6; type: functional
HT-29 [13] = test: as §2; type: functional

Row | SMILES | IC50 (Caov-3 cell line [1]) | IC50 (MCF7 [2]) | K (Nucleic Acid [3]) [M⁻¹] | K (Nucleic Acid [4]) [M⁻¹] | K (Nucleic Acid [5]) [M⁻¹] | IC30 (HT-29 [6]) [µM] | IC50 (Caov-3 cell line [7]) [nM] | IC50 (A549 [8]) [nM] | IC50 (MCF7 [9]) [µM] | IC30 (Caov-3 cell line [10]) [µM] | IC30 (A549 [11]) [µM] | IC30 (MCF7 [12]) [µM] | IC30 (HT-29 [13]) [µM]
1 | CCOc1cc2c3cc(OC)c(OC)cc3c[n+](C)c2c2cc(OC)c(O)cc12.[I-] | Not Active | Not Active | 60000 | 250000 | 300000 | 5 |  |  |  |  |  |  | 
2 | COc1cc2c(ccc3c4cc(OC)c(OC)cc4c[n+](C)c23)cc1O [FAGARONINE] |  |  | 1.1e+06 | 1e+06 | 1e+06 | 9 | 500 | 100 | 4 |  |  |  | 
3 | CCOc1cc2c3cc(OC)c(OC)cc3c[n+](C)c2c2cc(OC)c(OC)cc12 |  |  | 100000 | 250000 | 2.5e+06 | 2 |  | 80 | 2 | 0.5 |  |  | 
4 | CCOc1cc2c3cc(OC)c(OC)cc3c(C)[n+](C)c2c2cc(OC)c(OC)cc12 |  |  | 50000 | 700000 | 700000 |  |  |  |  | 10 | 10 | 1 | 9
5 | CCOc1cc2c3cc(OC)c(OC)cc3c[n+](C)c2c2cc(OC)c(OS(C)(=O)=O)cc12.CS(=O)(=O)[O-] | Not Active | Not Active | 53000 | 250000 | 50000 |  |  | 500 |  |  |  |  | 1
